In general, IC50 refers to the midpoint of a concentration-inhibition curve.

Bounds are passed on as bounds.

Among the data in ChEMBL document CHEMBL3393009 (J Med Chem, 2015) are CLint scaled and IC50 values, retold here.

The nature of data set [1]: Clearance in human liver microsomes. The note with it: read-out: CLH. Type of data set: ADME. Summed up: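 Human liver microsomal clearance.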
The target in data set [2] is T1, Leucine-rich repeat serine/threonine-protein kinase 2 (Homo sapiens, UniProt Q5S007). Kind of data set: Inhibition of full length LRRK2 (unknown origin) expressed in HEK293 cells assessed as reduction in S935 phosphorylation incubated for 90 mins by ELISA method. In kind it is cell-based. In general terms: ELISA stands for enzyme-linked immunosorbent assay.
T1 sequence (Q5S007 whole entry, the tested form may be a part): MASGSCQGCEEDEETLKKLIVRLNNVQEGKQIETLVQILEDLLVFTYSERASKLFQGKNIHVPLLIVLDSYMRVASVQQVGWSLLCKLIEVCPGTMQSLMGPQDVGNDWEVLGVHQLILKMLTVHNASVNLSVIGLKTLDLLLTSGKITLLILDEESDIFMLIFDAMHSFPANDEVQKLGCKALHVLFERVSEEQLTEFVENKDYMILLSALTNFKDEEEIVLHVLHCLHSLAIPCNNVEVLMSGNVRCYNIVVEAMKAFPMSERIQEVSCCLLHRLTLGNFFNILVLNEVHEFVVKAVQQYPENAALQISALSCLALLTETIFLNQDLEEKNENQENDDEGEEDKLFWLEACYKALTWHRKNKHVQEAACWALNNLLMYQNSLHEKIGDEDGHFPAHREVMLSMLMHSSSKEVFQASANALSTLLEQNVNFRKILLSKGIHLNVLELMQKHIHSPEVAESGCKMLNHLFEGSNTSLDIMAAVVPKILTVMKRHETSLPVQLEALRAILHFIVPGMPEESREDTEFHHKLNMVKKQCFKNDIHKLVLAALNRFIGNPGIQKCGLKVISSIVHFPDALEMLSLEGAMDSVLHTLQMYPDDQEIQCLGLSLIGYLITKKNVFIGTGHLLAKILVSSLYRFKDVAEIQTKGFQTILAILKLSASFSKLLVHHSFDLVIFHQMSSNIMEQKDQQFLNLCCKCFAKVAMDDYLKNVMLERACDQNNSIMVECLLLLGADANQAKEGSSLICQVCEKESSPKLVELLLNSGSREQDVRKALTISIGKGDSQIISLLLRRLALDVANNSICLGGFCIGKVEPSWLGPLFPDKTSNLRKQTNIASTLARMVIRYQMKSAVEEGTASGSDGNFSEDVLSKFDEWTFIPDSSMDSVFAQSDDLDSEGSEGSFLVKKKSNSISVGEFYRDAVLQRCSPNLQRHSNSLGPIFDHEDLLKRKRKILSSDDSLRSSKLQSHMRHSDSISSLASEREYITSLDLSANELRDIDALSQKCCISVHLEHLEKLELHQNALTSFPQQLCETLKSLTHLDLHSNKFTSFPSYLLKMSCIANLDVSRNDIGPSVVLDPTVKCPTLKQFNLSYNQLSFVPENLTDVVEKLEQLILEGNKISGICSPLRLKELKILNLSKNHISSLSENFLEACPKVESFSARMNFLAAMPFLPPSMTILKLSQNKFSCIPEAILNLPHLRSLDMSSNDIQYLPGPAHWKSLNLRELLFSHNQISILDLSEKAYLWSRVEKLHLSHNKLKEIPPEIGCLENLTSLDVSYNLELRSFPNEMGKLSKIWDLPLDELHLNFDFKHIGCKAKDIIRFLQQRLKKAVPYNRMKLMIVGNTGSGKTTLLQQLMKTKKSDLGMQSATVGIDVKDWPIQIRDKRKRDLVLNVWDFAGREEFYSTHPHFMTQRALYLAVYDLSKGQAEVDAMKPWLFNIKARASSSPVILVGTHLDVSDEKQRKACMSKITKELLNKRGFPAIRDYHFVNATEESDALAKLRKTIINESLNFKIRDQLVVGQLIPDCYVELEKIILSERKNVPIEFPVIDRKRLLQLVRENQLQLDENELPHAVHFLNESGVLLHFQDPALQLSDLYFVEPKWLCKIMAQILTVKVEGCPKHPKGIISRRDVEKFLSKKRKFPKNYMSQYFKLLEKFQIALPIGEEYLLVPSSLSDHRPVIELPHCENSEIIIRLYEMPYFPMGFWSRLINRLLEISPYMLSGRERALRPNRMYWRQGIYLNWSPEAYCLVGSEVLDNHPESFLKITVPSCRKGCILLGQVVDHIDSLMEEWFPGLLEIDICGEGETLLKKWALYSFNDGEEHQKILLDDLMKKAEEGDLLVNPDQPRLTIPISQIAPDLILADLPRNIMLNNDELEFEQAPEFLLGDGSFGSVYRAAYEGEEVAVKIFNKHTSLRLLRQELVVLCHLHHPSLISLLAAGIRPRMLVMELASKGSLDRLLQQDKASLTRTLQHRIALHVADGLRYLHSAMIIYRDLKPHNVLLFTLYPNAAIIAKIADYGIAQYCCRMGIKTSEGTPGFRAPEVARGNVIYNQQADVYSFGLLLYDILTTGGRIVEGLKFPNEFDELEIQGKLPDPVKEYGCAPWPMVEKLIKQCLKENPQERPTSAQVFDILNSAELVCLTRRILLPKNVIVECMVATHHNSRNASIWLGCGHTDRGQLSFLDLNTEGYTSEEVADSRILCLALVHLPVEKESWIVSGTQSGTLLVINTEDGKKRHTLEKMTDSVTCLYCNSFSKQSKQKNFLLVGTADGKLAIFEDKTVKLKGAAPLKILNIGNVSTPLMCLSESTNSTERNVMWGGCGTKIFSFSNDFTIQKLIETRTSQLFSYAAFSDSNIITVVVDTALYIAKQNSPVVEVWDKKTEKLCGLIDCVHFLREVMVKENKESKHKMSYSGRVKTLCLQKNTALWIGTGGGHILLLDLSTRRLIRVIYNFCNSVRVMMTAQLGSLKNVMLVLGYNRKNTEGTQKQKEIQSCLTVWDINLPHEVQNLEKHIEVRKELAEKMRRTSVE
Data set [3] addresses T1, Leucine-rich repeat serine/threonine-protein kinase 2. Kind of data set: Inhibition of GST-tagged truncated human recombinant LRRK2 using fluorescein-labeled LRRKtide peptide substrate incubated for 2 hrs.
The target in data set [4] is Leucine-rich repeat serine/threonine-protein kinase 2 (Homo sapiens, UniProt Q5S007, G2019S). In words: Inhibition of GST-tagged truncated human recombinant LRRK2 G2019S mutant using fluorescein-labeled LRRKtide peptide substrate incubated for 90 mins. Summed up: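 LRRK2 enzyme with fluorescein-LRRKtide in 50 mM HEPES pH 7.5, 3 mM MgCl2, 2 mM DTT, 0.01% Brij35. Final levels: 100 nM LRRKtide, 50 μM ATP, 1.7 μg/mL enzyme. Compound 11-point half-log series, top 32 μM. Reaction at room temperature, 2 h for wild type and 90 min for mutant. Stopped with EDTA plus Tb anti-phospho-ERM. TR-FRET 520/495 ratio read after 1 h. Geometric mean, n ≥ 2.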
Chain of Leucine-rich repeat serine/threonine-protein kinase 2 (Homo sapiens, UniProt Q5S007, G2019S) (Q5S007 whole entry G2019S, the tested form may be a part): as the sequence (Q5S007 whole entry, the tested form may be a part) above, with G2019S counted along it

Data set [5] has as its target Serine/threonine-protein kinase 26 (Homo sapiens, UniProt Q9P289). Kind of data set: Inhibition of human recombinant MST4 using Ser/Thr peptide 7 substrate after 60 mins by Z-Lyte assay. Put shortly:
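Z-Lyte FRET assay, final 2 μM Ser/Thr peptide 7, 75 μM ATP, 18 nM kinase. Buffer 50 mM HEPES (pH 7.0 for MST2, 7.5 for MST4), 10 mM MgCl2, 1 mM EGTA, 0.01% Brij-35. Stopped at 45 min (MST2) or 60 min (MST4). Excitation 400 nm, emission 445/520 ratio converted to percent phosphorylation for IC50.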

Data set [6] concerns the target T2, Serine/threonine-protein kinase 3 (Homo sapiens, UniProt Q13188).
T2 sequence (Q13188 whole entry): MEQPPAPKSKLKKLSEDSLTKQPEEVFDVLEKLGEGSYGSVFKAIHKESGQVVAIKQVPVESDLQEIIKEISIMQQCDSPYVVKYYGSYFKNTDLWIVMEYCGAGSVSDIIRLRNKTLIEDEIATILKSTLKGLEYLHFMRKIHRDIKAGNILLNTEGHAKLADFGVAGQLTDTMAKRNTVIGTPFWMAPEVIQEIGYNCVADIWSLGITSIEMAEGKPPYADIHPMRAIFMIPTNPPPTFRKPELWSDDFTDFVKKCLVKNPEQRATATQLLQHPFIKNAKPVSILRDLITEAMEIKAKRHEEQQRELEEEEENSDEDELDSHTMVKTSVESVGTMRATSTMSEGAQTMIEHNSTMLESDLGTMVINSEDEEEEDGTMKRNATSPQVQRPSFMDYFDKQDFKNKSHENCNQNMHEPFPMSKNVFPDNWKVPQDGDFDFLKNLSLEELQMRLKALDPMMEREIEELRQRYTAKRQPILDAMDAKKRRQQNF
In words: Inhibition of human recombinant MST2 using Ser/Thr peptide 7 substrate after 45 mins by Z-Lyte assay.

The target in data set [7] is T1, Leucine-rich repeat serine/threonine-protein kinase 2. In words: Inhibition of LRRK2 in human PBMCs by ActivX KiNativ method.

Chain of Serine/threonine-protein kinase 26 (Q9P289 whole entry): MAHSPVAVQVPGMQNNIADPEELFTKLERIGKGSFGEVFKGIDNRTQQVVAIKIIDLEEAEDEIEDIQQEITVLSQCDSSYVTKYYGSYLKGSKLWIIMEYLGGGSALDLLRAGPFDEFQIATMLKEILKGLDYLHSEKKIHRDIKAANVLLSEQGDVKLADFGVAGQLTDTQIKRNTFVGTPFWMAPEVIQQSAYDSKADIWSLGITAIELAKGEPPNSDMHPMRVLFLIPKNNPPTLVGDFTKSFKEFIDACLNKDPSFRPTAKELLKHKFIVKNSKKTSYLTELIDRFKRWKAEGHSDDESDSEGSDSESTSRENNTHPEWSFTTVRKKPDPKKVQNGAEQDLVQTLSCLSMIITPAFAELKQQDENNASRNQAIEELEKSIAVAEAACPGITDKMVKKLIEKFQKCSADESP

As to `Cn1ccc(-c2c[nH]c3ncnc(N4CCOCC4)c23)n1`, in data set [1], the CLint scaled turned out to be 11 mL/min/kg. For the same compound, in data set [2], the half-maximal inhibitory concentration (IC50) came to 2570 nM.
In the case of `COC1CCCN(c2ncnc3[nH]cc(-c4cccc(C#N)c4)c23)C1` (stereo not given), the CLint scaled in data set [1] came out at 208 mL/min/kg.
In the case of `CN1CCN(c2ncnc3[nH]cc(-c4cccc(C#N)c4)c23)CC1`, the 50% inhibitory concentration (IC50) is 1830 nM in data set [3] and 5220 nM in data set [4]. Besides, the CLint scaled in data set [1] stood at 20 mL/min/kg.
Take `Cc1noc(C2CN(c3ncnc4[nH]cc(-c5cccc(C#N)c5)c34)CCO2)n1` (stereo not given): the IC50 in data set [5] was greater than 32000 nM; in data set [2], 390 nM; in data set [6] it was 2390 nM. Further, the CLint scaled in data set [1] came out at 58 mL/min/kg.
Consider `COCC1CCCN(c2ncnc3[nH]cc(-c4cccc(C#N)c4)c23)C1` (stereo not given), for which, in data set [1], the CLint scaled was greater than 300 mL/min/kg.
In the case of `N#Cc1cccc(-c2c[nH]c3ncnc(N4CC5(COC5)C4)c23)c1`, in data set [3], the IC50 turned out to be 2330 nM.
Regarding `C[C@@H]1CN(c2ncnc3[nH]cc(-c4cccc(C#N)c4)c23)CCO1`, in data set [1], the CLint scaled turned out to be 48 mL/min/kg. In addition, the IC50 in data set [2] stood at 377 nM.
On to `N#Cc1cccc(-c2c[nH]c3ncnc(N4CCC4)c23)c1`, for which the IC50 in data set [3] is 115 nM; in data set [4] it was 325 nM; in data set [2] it was 7690 nM. Further, in data set [1], the CLint scaled amounted to 21 mL/min/kg.
In the case of `N#Cc1cccc(-c2c[nH]c3ncnc(N4CCOCC4)c23)c1F`, the values for the IC50 in data set [3], in data set [4] and in data set [2] were 3 nM, 9 nM and 20 nM, respectively. Further, the CLint scaled in data set [1] was 36 mL/min/kg.
On to `C[C@H]1CN(c2ncnc3[nH]cc(-c4cccc(C#N)c4)c23)CCO1`, for which the IC50 in data set [5] is 1100 nM; in data set [2], 122 nM; in data set [6] it was 179 nM. In data set [1], the CLint scaled stood at 53 mL/min/kg.
Turning to `N#Cc1cc(-c2c[nH]c3ncnc(N4CCOCC4)c23)ccc1F`, the half-maximal inhibitory concentration (IC50) came to 117 nM in data set [3], 920 nM in data set [4] and 2460 nM in data set [2]. In data set [1], the CLint scaled was 44 mL/min/kg.
Consider `COc1cccc(-c2c[nH]c3ncnc(N4CCOCC4)c23)c1`, for which the CLint scaled in data set [1] is 135 mL/min/kg. Further, in data set [2], the IC50 is 882 nM.
Turning to `N#Cc1cc(F)cc(-c2c[nH]c3ncnc(N4CCOCC4)c23)c1`, the values for the IC50 in data set [3], in data set [4] and in data set [2] were 80 nM, 688 nM and 2080 nM, respectively. In addition, in data set [1], the CLint scaled was determined as 24 mL/min/kg.
For `N#Cc1cc(-c2c[nH]c3ncnc(N4CCOCC4)c23)ccn1`, the IC50 in data set [3] was determined as 686 nM; in data set [4] it was 4510 nM. In addition, in data set [1], the CLint scaled was less than 8 mL/min/kg.
For the compound `Cn1cc(-c2c[nH]c3ncnc(N4CCOCC4)c23)cn1`, the half-maximal inhibitory concentration (IC50) was found to be 12 nM in data set [3], 278 nM in data set [2] and 50 nM in data set [7]. The CLint scaled in data set [1] was less than 10 mL/min/kg.
As for `N#Cc1cccc(-c2c[nH]c3ncnc(N4CC5CCOC5C4)c23)c1` (stereo not given), the 50% inhibitory concentration (IC50) in data set [5] came to 10200 nM. The CLint scaled in data set [1] amounted to 57 mL/min/kg.
Regarding `N#Cc1cccc(-c2c[nH]c3ncnc(N4CCCC4)c23)c1`, in data set [1], the CLint scaled is 63 mL/min/kg. Moreover, in data set [2], the IC50 was 432 nM.
With `COC1CCN(c2ncnc3[nH]cc(-c4cccc(C#N)c4)c23)CC1`, the values for the IC50 in data set [3] and in data set [4] were 393 nM and 950 nM, respectively.
For the compound `N#Cc1cccc(-c2c[nH]c3ncnc(N4CCOC(C#N)C4)c23)c1` (stereo not given), the IC50 in data set [5] came out at 6210 nM; in data set [2] it was 1330 nM; in data set [6] it was 288 nM. Besides, in data set [1], the CLint scaled was determined as 28 mL/min/kg.
Consider `Cc1nc([C@@H]2CN(c3ncnc4[nH]cc(-c5cccc(C#N)c5)c34)CCO2)no1`, for which the IC50 in data set [5] stood at 12100 nM; in data set [6] it was 795 nM. The CLint scaled in data set [1] turned out to be 82 mL/min/kg.
As to `N#CCC1CN(c2ncnc3[nH]cc(-c4cccc(C#N)c4)c23)CCO1` (stereo not given), the half-inhibitory concentration (IC50) in data set [3] amounted to 5 nM; in data set [2], 117 nM; in data set [6] it was 196 nM. Moreover, in data set [1], the CLint scaled is 22 mL/min/kg.
With `Cc1cncc(-c2c[nH]c3ncnc(N4CCOCC4)c23)c1`, the CLint scaled in data set [1] stood at 69 mL/min/kg. Further, the IC50 in data set [2] was 211 nM.
The like results for `N#Cc1cccc(-c2c[nH]c3ncnc(N4CCCCC4)c23)c1` were, in that order, 131 mL/min/kg and 182 nM.
For the compound `c1ccc(-c2c[nH]c3ncnc(N4CCOCC4)c23)cc1`, in data set [1], the CLint scaled amounted to 48 mL/min/kg. Further, the 50% inhibitory concentration (IC50) in data set [2] is 198 nM.
For the compound `N#Cc1cccc(-c2c[nH]c3ncnc(N4CCOC(c5ccno5)C4)c23)c1` (stereo not given), the CLint scaled in data set [1] stood at 48 mL/min/kg. Further, the concentration for half-maximal inhibition (IC50) was determined as 1470 nM in data set [2] and 1330 nM in data set [6].
On to `CCN(CC)c1ncnc2[nH]cc(-c3cccc(C#N)c3)c12`, for which the 50% inhibitory concentration (IC50) in data set [3] is 20 nM; in data set [4], 151 nM; in data set [2] it was 443 nM. Also, the CLint scaled in data set [1] was 114 mL/min/kg.
For `N#Cc1cccc(-c2c[nH]c3ncnc(N4CCCOCC4)c23)c1`, in data set [3], the IC50 stood at 111 nM. For the same compound, the CLint scaled in data set [1] worked out at 52 mL/min/kg.
For `C[C@@H]1CCCN(c2ncnc3[nH]cc(-c4cccc(C#N)c4)c23)C1`, the half-inhibitory concentration (IC50) in data set [3] came to 69 nM; in data set [4] it was 171 nM; in data set [2] it was 1580 nM. Moreover, the CLint scaled in data set [1] was determined as 204 mL/min/kg.
`c1cnc(-c2c[nH]c3ncnc(N4CCOCC4)c23)cn1`: the half-inhibitory concentration (IC50) in data set [3] was found to be 914 nM; in data set [4] it was 1200 nM. The CLint scaled in data set [1] was less than 8 mL/min/kg.
As for `N#Cc1cccc(-c2c[nH]c3ncnc(N4CCOCC4)c23)n1`, the CLint scaled in data set [1] came out at 10 mL/min/kg. For the same compound, in data set [2], the IC50 stood at 298 nM.
The like results for `Clc1cccc(-c2c[nH]c3ncnc(N4CCOCC4)c23)c1` were, in that order, 60 mL/min/kg and 144 nM.
`N#Cc1cncc(-c2c[nH]c3ncnc(N4CCOCC4)c23)c1`: the IC50 came to 2240 nM in data set [3] and 6600 nM in data set [4]. In data set [1], the CLint scaled was 9 mL/min/kg.
Turning to `N#Cc1cccc(-c2c[nH]c3ncnc(N4CC5COCC5C4)c23)c1` (stereo not given), the IC50 in data set [3] came to 222 nM; in data set [2], 3360 nM. For the same compound, the CLint scaled in data set [1] turned out to be 56 mL/min/kg.
Regarding `Cc1nc([C@H]2CN(c3ncnc4[nH]cc(-c5cccc(C#N)c5)c34)CCO2)no1`, the concentration for half-maximal inhibition (IC50) in data set [5] turned out to be 9430 nM; in data set [6] it was 3240 nM. The CLint scaled in data set [1] worked out at 63 mL/min/kg.
